Assay results as given in ChEMBL document CHEMBL1122536, “Novel pyrimidine and 1,3,5-triazine hypolipidemic agents” (J Med Chem, 1984).
Several values for one entry are separate records, joined by “and”; a condition that tells them apart may be missing. Identical values can stand only once.

Columns and labels:
[1] = tested on: Rattus norvegicus; assay: Hypolipidemic activity was assessed by measuring cholesterol in Sprague-Dawley male rats at 200 mg/kg; type: functional
Outline: (§1)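 Male Sprague-Dawley rats (185-g mean bodyweight) on a normal diet were dosed orally for 4 consecutive days at 50 mg/kg or 200 mg/kg. They were fasted 18 h, and blood was drawn from the abdominal aorta 24 h after the last dose. Serum total cholesterol, triglycerides (mg/100 mL) and lipoprotein α-cholesterol (% of total cholesterol) were measured. Groups of 10–40 rats were compared with controls by Student's t test.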

[2] = tested on: Rattus norvegicus; assay: Hypolipidemic activity was assessed by measuring triglycerides in Sprague-Dawley male rats at 200 mg/kg; type: functional; outline: as §1
[3] = (§2) Compound was evaluated for the dose that causes […] in Sprague-Dawley male rats; type: ADME, organism-based; settings: rat, in vivo
[4] = tested on: Rattus norvegicus; assay: Hypolipidemic activity was assessed by measuring alpha-cholesterol in Sprague-Dawley male rats at 200 mg/kg; type: functional; outline: as §1
[5] = tested on: Rattus norvegicus; assay: Hypolipidemic activity was assessed by measuring alpha-cholesterol in Sprague-Dawley male rats at 50 mg/kg; type: functional; outline: as §1
[6] = tested on: Rattus norvegicus; assay: Hypolipidemic activity was assessed by measuring cholesterol in Sprague-Dawley male rats at 50 mg/kg; type: functional; outline: as §1
[7] = tested on: Rattus norvegicus; assay: Hypolipidemic activity was assessed by measuring triglycerides in Sprague-Dawley male rats at 50 mg/kg; type: functional; outline: as §1
[8] = Evaluated for the dose that causes 50 % lethality in Sprague-Dawley male rats; type: ADME, organism-based; settings: rat, in vivo
[9] = tested on: Rattus norvegicus; assay: Hypolipidemic activity was assessed by measuring liver weight in Sprague-Dawley male rats at 50 mg/kg; type: functional
[10] = species on record: Rattus norvegicus; assay: Compound dose that causes […] in Sprague-Dawley male rats; type: functional
[11] = species on record: Rattus norvegicus; assay: as §2; type: functional
[12] = tested on: Rattus norvegicus; assay: Hyperlipidemic activity was assessed by measuring liver weight in Sprague-Dawley male rats at 50 mg/kg; type: functional
Outline: (§3)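 Sprague-Dawley rats were fed the hyperlipidemic Nath's diet for 15 days and dosed orally at 50 or 200 mg/kg, or at 6.25, 12.5 and 25 mg/kg on a diet with 0.5% cholesterol and cholic acid. After an 18-h fast they were killed on day 16, 24 h after the last dose. Serum total cholesterol and triglycerides were assayed, and liver weight was expressed per 100 g bodyweight. Groups were compared with Nath's-diet controls by Student's t test.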

[13] = tested on: Rattus norvegicus; assay: Hypolipidemic activity was assessed by measuring body weight in F 344 rats at 20 mg/kg
[14] = tested on: Rattus norvegicus; assay: Hypolipidemic activity was assessed in Variation of the liver enzyme catalase was expressed as units per mg of protein in F 344 rats at 20 mg/kg
[15] = tested on: Rattus norvegicus; assay: Hyperlipidemic activity was assessed by measuring triglycerides in Sprague-Dawley male rats at 50 mg/kg; type: functional; outline: as §3
[16] = tested on: Rattus norvegicus; assay: Hyperlipidemic activity was assessed by measuring cholesterol in Sprague-Dawley male rats at 50 mg/kg; type: functional; outline: as §3
[17] = tested on: Rattus norvegicus; assay: Hypolipidemic activity was assessed in Variation of the carnitine acetyl transferase was expressed as units per mg of protein in F 344 rats at 20 mg/kg
[18] = tested on: Rattus norvegicus; assay: Hypolipidemic activity was assessed inVariation of the enoyl-CoA oxide (umol/min mg) in F 344 rats at 20 mg/kg.
[19] = tested on: Rattus norvegicus; assay: Hyperlipidemic activity was assessed by measuring triglycerides in Sprague-Dawley male rats at 25 mg/kg; type: functional; outline: as §3
[20] = tested on: Rattus norvegicus; assay: Hyperlipidemic activity was assessed by measuring cholesterol in Sprague-Dawley male rats at 25 mg/kg; type: functional; outline: as §3
[21] = tested on: Rattus norvegicus; assay: Hyperlipidemic activity was assessed by measuring liver weight in Sprague-Dawley male rats at 12.5 mg/kg; type: functional; outline: as §3
[22] = tested on: Rattus norvegicus; assay: Hyperlipidemic activity was assessed in variation of palmitoyl-CoA oxide (umol/min mg) in F 344 rats at 20 mg/kg.
[23] = tested on: Rattus norvegicus; assay: Hyperlipidemic activity was assessed by measuring triglycerides in Sprague-Dawley male rats at 12.50 mg/kg; type: functional; settings: dose 12.5 mg/kg; outline: as §3
[24] = tested on: Rattus norvegicus; assay: Hyperlipidemic activity was assessed by measuring liver weight in Sprague-Dawley male rats at 25 mg/kg; type: functional; outline: as §3
[25] = tested on: Rattus norvegicus; assay: Hyperlipidemic activity was assessed by measuring liver weight in Sprague-Dawley male rats at 6.25 mg/kg; type: functional; outline: as §3
[26] = tested on: Rattus norvegicus; assay: Hyperlipidemic activity was assessed by measuring cholesterol in Sprague-Dawley male rats at 12.5 mg/kg; type: functional; outline: as §3
[27] = tested on: Rattus norvegicus; assay: Hyperlipidemic activity was assessed by measuring triglycerides in Sprague-Dawley male rats at 6.25 mg/kg; type: functional; outline: as §3
[28] = tested on: Rattus norvegicus; assay: Hyperlipidemic activity was assessed by measuring cholesterol in Sprague-Dawley male rats at 6.25 mg/kg; type: functional; outline: as §3
[29] = tested on: Rattus norvegicus; assay: Hypolipidemic activity was assessed in Variation of the liver enzyme catalase was expressed as units per mg of protein in F 344 rats at 20 mg/kg; remark: listed apart in the source
[30] = dose 20 mg/kg, in the assay text read “F 344 rats at 20 mg/kg” for “Sprague-Dawley male rats at 50 mg/kg”

Structure (SMILES)	Cholesterol [1] [mg 100ml-1]	Triglycerides [2] [mg/100 mL]	LD50 [3] [mg/kg]	Alpha-cholesterol [4] [%]	Alpha-cholesterol ([5]; dose 50 mg/kg)	Cholesterol [6] [mg 100ml-1]	Triglycerides [7] [mg/100 mL]	LD50 [8] [mg/kg]	further results
Cc1cccc(Nc2nc(Cl)nc(N(C)C)n2)c1C	80.8	< 91.4	< 2000	78.6	–	–	–	–	–
CN(C)c1nc(Cl)nc(N(C)C)n1	–	–	–	–	70%	84.8	–	–	–
CSc1nc(Cl)cc(Nc2cccc(C)c2C)n1	–	–	–	–	72.3%	<54.2	106	1250	–
Cc1cccc(Oc2cc(Cl)nc(N(C)C)n2)c1C	76.7	102	< 2000	72.6	–	–	–	–	–
Cc1cccc(N(C)c2cc(Cl)nc(S)n2)c1C	65.8	< 79.1	1780	74.4	–	–	–	–	–
Cc1cccc(N(C)c2cc(Cl)nc(N(C)C)n2)c1C	63.2	89.8	< 2500	90	–	–	–	–	–
Cc1cccc(N(C)c2cc(Cl)nc(NCC(=O)O)n2)c1C	–	–	–	–	77%	<68.4	< 50	995	–
Cc1cccc(Nc2nc(Cl)nc(OCC(=O)O)n2)c1C	72	< 65.5	1180	<82.1	–	–	–	–	–
CN(C)c1cc(Cl)nc(N(C)C)n1	–	–	–	–	–	<103.7	–	< 2500	Alpha-cholesterol ([5]; dose 200 mg/kg, in the assay text read “200 mg/kg” for “50 mg/kg”): 75.7%
Cc1cccc(Nc2nc(Cl)nc(N(C)CC(=O)O)n2)c1C	76.8	< 74.6	1220	79.8	–	–	–	–	–
Cc1cccc(Oc2cc(Cl)nc(SCC(=O)O)n2)c1C	–	–	–	–	77%	<67.7	< 56.4	1290	–
Cc1cccc(Nc2cc(Cl)nc(S)n2)c1C	76.3	95.6	–	73.2	–	–	–	1840	–
Cc1cccc(Oc2cc(Cl)nc(OCC(=O)O)n2)c1C	–	–	–	–	74%	67.1	91.1	1210	–
CCOc1nc(Nc2cccc(C)c2C)nc(SCC(=O)O)n1	70.3	< 76.1	–	<82.2	–	–	–	–	Liver weight [9, 30]: 3.1 g (100g of body weight)-1; LD50 [10]: 1120 mg/kg; Cholesterol [11]: 1054.8 mg 100ml-1; Liver weight [12]: 6.53 g 100g-1; Body weight [13]: 248 g; Catalase [14]: 50 U/mg protein; Triglycerides [15]: <214.3 mg 100ml-1
CCOc1cc(Nc2cccc(C)c2C)nc(SCC(=O)NCCO)n1	–	–	–	–	76.6%	<65.7	< 64.3	2500	Cholesterol [16]: <479.8 mg 100ml-1; Liver weight [9, 30]: 5.9 g (100g of body weight)-1; Liver weight [12]: 6.85 g 100g-1; Body weight [13]: 192 g; Catalase [14]: 67.5 U/mg protein; Triglycerides [15]: <206.6 mg 100ml-1
CCCCCCCCSc1nc(Cl)cc(Nc2cccc(C)c2C)n1	–	–	–	–	67.7%	63.2	96.5	–	–
Cc1cccc(N(C)c2cc(Cl)nc(OCC(=O)O)n2)c1C	–	–	–	–	87.2%	66.4	< 80.7	1070	–
CN(C)c1cc(Cl)nc(SCC(=O)O)n1	–	–	–	–	81.7% and 72.2%	–	–	< 2500	Cholesterol ([6]; 50 mg/kg): <62.5 mg 100ml-1 and <69.4 mg 100ml-1
Cc1cccc(N(C)c2cc(Cl)nc(SCC(=O)O)n2)c1C	–	–	–	–	78.6%	63.5	< 46.9	1010	–
CN(C)c1nc(N)nc(Cl)n1	<105.6	< 78.2	< 2000	85.4	–	–	–	–	–
CN(C)c1nc(N)cc(Cl)n1	71.4	< 89.9	< 2500	<87.4	–	–	–	–	–
Cc1cccc(Nc2cc(Cl)nc(NCC(=O)O)n2)c1C [ARONIXIL]	–	–	–	–	76.7%	<63.6	< 71.6	1020	Carnitine acetyl transferase [17]: 11 U/mg protein; Enoyl-CoA hydratase [18]: 3.7 uM min-1 (mg of protein)-1; Triglycerides [19]: 312.1 mg 100ml-1; Cholesterol [20]: <215.4 mg 100ml-1; Liver weight [21]: 5.14 g 100g-1; Liver weight [9, 30]: 4.2 g (100g of body weight)-1; Palmitoyl-CoA oxid [22]: 0.056 µM/min/mg; Body weight [13]: 266 g; Triglycerides [23]: 263.8 mg 100ml-1; Liver weight [24]: 5.31 g 100g-1; Liver weight [25]: 4.82 g 100g-1; Cholesterol [26]: 264.2 mg 100ml-1; Triglycerides [27]: <205.2 mg 100ml-1; Cholesterol [28]: 257.4 mg 100ml-1; Liver catalase [29]: 61 mg of protein
Cc1cccc(Nc2cc(Cl)nc(SCC(=O)O)n2)c1C [PIRINIXIC ACID]	–	–	–	–	75.1%	–	–	1050	Liver weight ([9]; dose 50 mg/kg): 8.23 g 100g-1 and 8.88 g 100g-1
